An excerpt weighted towards active compounds, which were near 2.9% of everything screened.
SIRT5 inh: sirtuin-5 (human) deacylase inhibition | Q9NXA8 | Purified SirT5, succinyl-peptide AMC, trypsin-coupled fluorescence | inhibition, % at 15 µM | actives 1.1% (n = 330,000) | AID 652115; in the data active means inhibition above about 15%; inconclusive means no clear call, values can overlap the other calls
Target sequence (Q9NXA8 whole entry, looked up): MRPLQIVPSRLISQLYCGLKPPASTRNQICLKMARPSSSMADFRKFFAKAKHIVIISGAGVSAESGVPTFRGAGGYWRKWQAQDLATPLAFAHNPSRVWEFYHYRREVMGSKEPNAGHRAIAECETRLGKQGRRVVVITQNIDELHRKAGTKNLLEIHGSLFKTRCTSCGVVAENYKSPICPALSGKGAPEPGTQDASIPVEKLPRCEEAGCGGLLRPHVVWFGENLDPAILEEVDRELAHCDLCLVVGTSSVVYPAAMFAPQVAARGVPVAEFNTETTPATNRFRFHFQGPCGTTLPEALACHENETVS
ERAP1 HTS inh: inhibitors of human ERAP1 aminopeptidase; AID 652197; inhibition, % at 10.7 µM; actives 0.15% (n = 340,000); recombinant ERAP1, Leu-AMC fluorescence, 60 min;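 active means mean replicate inhibition of at least 30%, or all replicates individually reaching that 30% level; inactive means mean below 30% and not every replicate reaching it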
S100A4 MyoIIA: S100A4-myosin IIA interaction inhibition. P26447. S100A4/TAMRA-MyoIIA peptide fluorescence polarization. inhibition, % at 10.7 µM. actives 0.14% (n = 360,000);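 active means mean inhibition of at least 70% across replicates, with every replicate also reaching that level; inconclusive means mean inhibition reaches 70% but some replicates fall short; inactive means mean inhibition below 70%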
Target sequence (P26447 whole entry, looked up): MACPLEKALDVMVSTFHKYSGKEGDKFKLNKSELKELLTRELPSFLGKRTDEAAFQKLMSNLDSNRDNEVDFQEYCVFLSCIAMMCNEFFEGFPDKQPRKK
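Test system – S100A4 monomer (human) · Compound – single-point compound testing · Schedule – 5 min incubation before reading · Probe or stimulus – TAMRA-labelled myosin IIA heavy-chain peptide probe, 5 nM · Benchmarks – neutral control DMSO, positive control TFP · Medium – Calcium-containing HEPES buffer, pH 7.2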
DENV2 CPE rescue: DENV2-induced cell death inhibition | DENV2-infected cells, cytopathic effect rescue, plate reader | CPE inhibition, % at 9.99 µM | actives 1.7% (n = 350,000); in the data active means CPE inhibition above about 20%, passing the limit was not always enough; inconclusive means no clear call, values can overlap the other calls; tested in BHK-21 cells
CAL PDZ FP-1: inhibitors of human CAL PDZ peptide binding | purified CAL PDZ, TMR-peptide fluorescence polarization, 1 h | inhibition, % at 24.9 µM | actives 0.92% (n = 300,000) | AID 602252;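 active means mean inhibition of at least 30% with at least half of replicates also reaching 30%; inconclusive means no clear call, values can overlap the other calls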
CAL PDZ FP-2: blocks peptide binding to human CAL PDZ domain | Q9HD26 | purified CAL PDZ, TMR-peptide fluorescence polarization, 1 h | inhibition, % at 20 µM | actives 0.02% (n = 330,000) | AID 504414;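 active means highest replicate inhibition of at least 40%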
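Material – purified CerCALP PDZ construct · Detection – FP readout, S and P plane fluorescence · Measure – percent inhibition from loss of millipolarization · Controls – unlabelled peptide for full inhibition, DMSO wells as neutral · Probe or stimulus – TMR-labelled reporter peptide T*-PRC34 bound in PDZ groove · Times – 1 h at RT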
A number is an active result; . = inactive; ? = inconclusive; / = no result shown.

SMILES	SIRT5 inh	ERAP1 HTS inh	S100A4 MyoIIA	DENV2 CPE rescue	CAL PDZ FP-1	CAL PDZ FP-2
COC(=O)CC/C(C)=N\Nc1ccc([N+](=O)[O-])cc1[N+](=O)[O-]	/	/	/	/	.	.
C[C@@H]1CN([C@@H](C)CO)C(=O)c2cc(C3=CCCC3)cnc2O[C@@H]1CN(C)Cc1ccc(C(=O)O)cc1	.	.	.	25	/	/
O=C(Nc1cccc(C(=O)O)c1)/C(=C\c1ccco1)NC(=O)c1ccccc1Cl	.	.	.	.	.	.
Cc1ccc(N2CCN(CCCCN3C(=O)C4CCCN4C3=O)CC2)cc1 (centres undefined)	/	/	/	/	63	.
c1ccc(-c2cc(N3CCOCC3)nc(-c3ccccc3)n2)cc1	/	/	/	/	.	.
C[C@@H]1CN([C@@H](C)CO)C(=O)Cc2cc(NS(=O)(=O)c3ccccc3)ccc2O[C@@H]1CN(C)Cc1ccc(Oc2ccccc2)cc1	.	.	.	25.0	/	/
CNC[C@H]1OCCCC[C@@H](C)Oc2ccc(NC(=O)Cc3ccccc3)cc2C(=O)N([C@@H](C)CO)C[C@H]1C	.	.	.	.	/	/
COc1cc(C(=O)OCCn2c(=O)c3c(ncn3CCN(C)C)n(C)c2=O)cc(OC)c1OC	.	.	.	25	.	.
Cc1cc(Nc2ccccc2)nc(-c2ccccc2O)n1	/	/	/	/	.	.
CN1CCN(C(=O)C[C@H]2CC[C@@H]3[C@H](COC[C@@H](O)CN3C(=O)Nc3ccc(Cl)cc3)O2)CC1	.	.	.	.	/	/
Cc1ccc(NC(=O)C(C)OC(=O)CSc2ccccc2)cc1 (centres undefined)	/	.	.	.	.	.
CCCn1ncc(CN2CCC(n3nccc3NC(=O)c3ccccc3OC)CC2)c1C	.	.	.	.	.	.
COc1ccc(S(=O)(=O)Nc2ccc3c(c2)C(=O)N([C@H](C)CO)C[C@@H](C)[C@@H](CN(C)S(C)(=O)=O)OCCCC[C@@H](C)O3)cc1	.	.	.	49	/	/
CN1C(=O)c2cc(NC(=O)C3CCOCC3)ccc2OC[C@H]2O[C@H](CC(=O)O)CC[C@H]21	.	.	.	.	/	/
COc1ccc(CN2C[C@@H](C)[C@@H](OC)CN(C)C(=O)c3cc(NC(=O)c4nc5ccccc5s4)ccc3OC[C@@H]2C)cc1	/	.	.	.	/	/
CCCCn1c(-c2csc(C(C)C)c2)n[nH]c1=S	17.1	.	.	.	.	.
COc1ccc2c3c(n(C)c2c1)[C@@H](CO)N(S(C)(=O)=O)CC31CCN(CC2CCCCC2)CC1	.	.	.	.	/	/
CN(C)c1ccc(C2Nc3ccccc3C(=O)N2NS(C)(=O)=O)cc1 (centres undefined)	31	.	.	.	.	.
O=C(NC[C@@H]1[C@@H](c2ccccc2)[C@@H](CO)N1C(=O)Cc1cccnc1)C1CC1	17	.	.	.	/	/
C[C@@H]1CCCCO[C@H](CN(C)C(=O)c2ccncc2)[C@H](C)CN([C@@H](C)CO)C(=O)c2cc(NC(=O)CCC(F)(F)F)ccc2O1	/	/	/	.	/	/
O=C(c1ccccc1)N1CC[C@@H]2[C@H]1c1cc(-c3ccccc3F)ccc1N[C@@H]2CO	.	.	.	.	/	/
Cc1ccc2cccc(NC(=O)c3ccc(Br)o3)c2n1	/	/	/	/	70	.
CCCc1c(C(=O)Nc2cc(C(C)(C)C)on2)cnn1-c1ccccc1	.	.	.	29	.	.
CCOCCCn1c(=S)[nH]c2cc(C(=O)NC3CCCC(C)C3C)ccc2c1=O (centres undefined)	.	.	.	.	62	.
COC(=O)c1cc(S(=O)(=O)NCCN2CCN(c3ccccc3F)CC2)c[nH]1	.	.	.	?	47	.

Source: PubChem
